Test results: ChEMBL document CHEMBL1133473, “Synthesis and antiviral activity of 4-benzyl pyridinone derivatives as potent and selective non-nucleoside human immunodeficiency virus type 1 reverse transcriptase inhibitors” (J Med Chem, 2000)
Where “and” joins values, the source holds several entries; their conditions need not be identical. Equal values may be shown once.

Experiments:
CEM-SS [1] = test: Tested for inhibitory concentration on HIV-I Lai wild type in CEM-SS cell line; format: functional, cell-based; details: Homo sapiens
Summary of the method: (§1)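 CEM-SS lymphocytic cells infected with 100 TCID50 of HIV-1 LAI, or of the nevirapine-resistant N119 strain carrying an RT codon 181 mutation. Virus adsorbed 30 min, unbound virus removed by two washes, then cells cultured 5 days with serial compound dilutions. Read-out: RT activity of particles released into the supernatant. IC50 from a computer median effect plot of dose-effect data.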

CEM-SS [2] = test: Tested for cytotoxic concentration on HIV-I Lai wild type in CEM-SS cell line; format: functional; details: Homo sapiens
Summary of the method: (§2)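 CEM-SS cells, uninfected, cultured 5 days with compound. Compounds were taken from a DMSO solution at 10^-2 M (10^-3 M or lower if insoluble), diluted 1:100 in medium, then serially diluted in medium.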

[3] = tested on: Human immunodeficiency virus 1; test: Selectivity index is the ratio of CC50 to IC50; format: functional
[4] = tested on: Human immunodeficiency virus 1; test: Inhibitory concentration against HIV-1 AZTres.; format: functional, organism-based
Summary of the method: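 AZT-resistant HIV-1 isolate A018 G910-6 tested in cell culture; virus production measured as RT activity of particles released into the culture supernatant.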

[5] = tested on: Human immunodeficiency virus 1; test: Inhibitory concentration against HIV-1 Bal/Mono; format: functional, organism-based
Summary of the method: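 Macrophage-tropic HIV-1 Bal in monocyte-derived macrophages kept serum-free in AIM V medium with 100 U/mL GM-CSF. Virus output measured as supernatant particle-associated RT activity.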

[6] = Inhibitory concentration against HIV-2 D 194; format: functional
Summary of the method: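 Cell-based antiviral assay against this HIV-2 isolate. Compounds were dissolved in DMSO as 10^-2 M stocks, or 10^-3 M or lower when insoluble, diluted 1% in culture medium, then serially diluted in medium. Virus production was read as reverse transcriptase activity of particles released into the culture supernatant. IC50 was taken from a median-effect plot of the dose-effect data.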

[7] = tested on: Human immunodeficiency virus 1; test: Inhibitory concentration against HIV-1 IIIB strain; format: functional, organism-based
Summary of the method: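 MT4 cells infected with HIV-1 IIIB; antiviral effect read as protection from virus-induced cytopathogenicity by MTT. Compounds taken from DMSO stock, diluted in culture medium.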

[8] = tested on: Human immunodeficiency virus 1; test: Tested for cytotoxic concentration on HIV-I nevirapine resistant strain.; format: functional; summary of the method: as §2
[9] = tested on: Human immunodeficiency virus 1; test: Tested for inhibitory concentration on HIV-I nevirapine resistant strain.; format: functional, organism-based; summary of the method: as §1
[10] = tested on: Human immunodeficiency virus 1; test: Selectivity index is the ratio of CC50 to IC50 against HIV-1 nevirapine resistant strain; format: functional
MT4 [11] = test: Cytotoxicity against MT-4 cells infected with HIV-1 AZTres; format: functional; details: Homo sapiens
MT4 [12] = test: Cytotoxicity against MT-4 cells infected with HIV-1 IIIB strain; format: functional; details: Homo sapiens
[13] = Cytotoxicity against Macrophages infected with HIV-1 Bal/Mono; format: functional; details: Human immunodeficiency virus 1
[14] = Cytotoxicity against PBMC cells infected with HIV-1 IIIB strain; format: functional; details: Human immunodeficiency virus 1, PBMC
[15] = Cytotoxicity against PBMC cells infected with HIV-2 D 194; format: functional; details: Human immunodeficiency virus 2, PBMC
[16] = target: Human immunodeficiency virus type 1 reverse transcriptase (Human immunodeficiency virus 1, UniProt Q72547); test: Tested for inhibitory concentration on HIV-1 Reverse transcriptase in the presence of poly(c)-oligo-(dG)
Summary of the method: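 Recombinant HIV-1 RT purified from yeast, 20-50 nM. Reaction at 37 °C for 10 min in 50 mM Tris-HCl pH 8.0, 5 mM MgCl2, 4 mM DTT, 80 mM KCl, BSA, 0.48 A260 units/mL poly(C)-oligo(dG) (5:1), 2 µM dGTP plus [3H]dGTP. Stopped with cold 10% TCA plus 0.1 M pyrophosphate; precipitates filtered, scintillation counted. Compounds dissolved in DMSO.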

Structure (SMILES)	IC50 (CEM-SS [1])	CC50 (CEM-SS [2])	SI [3]	further results
CCc1c(C)nc(OC)c(NC(=O)C(C)(C)C)c1Cc1ccccc1	> 1000 nM	> 1000 nM	–	–
CCc1c(C)nc(O)c(N)c1Cc1ccccc1	730 nM	> 100000 nM	>136	–
CCC(=O)Nc1c(Cc2cc(C)cc(C)c2)c(CC)c(C)[nH]c1=O	4600 nM	> 10000 nM	>2	–
CCc1c(C)nc(OC)c(NC(C)=O)c1C(C)(OC(C)=O)c1cc(C)cc(C)c1 (configuration not stated)	2500 nM	> 10000 nM	>4	–
CCc1c(C)nc(O)c(NC(C)=O)c1Sc1cc(C)cc(C)c1	50 nM	–	1600	–
CCc1cc(N)c(O)nc1C	30000 nM	> 100000 nM	>3	–
CCOC(=O)Nc1c(O)nc(C)c(CC)c1Cc1cc(C)cc(C)c1	460 nM	> 10000 nM	>21	–
CCc1cc(NC(=O)C(C)(C)C)c(OC)nc1C	> 100000 nM	> 100000 nM	–	–
CCc1c(C)nc(OC)c(NC(=O)C(C)(C)C)c1C(O)c1cc(C)cc(C)c1 (configuration not stated)	> 1000 nM	> 1000 nM	–	–
CCC(=O)Nc1c(O)ncc(C)c1Sc1cc(C)cc(C)c1	41400 nM	–	>2	–
CCc1c(C)nc(OC)c2c1C(c1cc(C)cc(C)c1)OC(C(C)(C)C)=N2 (configuration not stated)	> 10000 nM	> 10000 nM	–	–
CCc1c(C)[nH]c(=O)c(N(C)C)c1Cc1cc(C)cc(C)c1	0.2 nM	> 1000 nM	>5000	IC50 [4]: 0.2 nM; IC50 [5]: 0.004 nM; IC50 [6]: > 1000 nM; IC50 [7]: 2.4 nM and 0.58 nM; CC50 [8]: > 1000 nM; IC50 [9]: 40 nM; SI [10]: >25; CC50 (MT4 [11]): > 1000 nM; CC50 (MT4 [12]): > 1000 nM; CC50 [13]: > 1000 nM; CC50 [14]: > 1000 nM; CC50 [15]: > 1000 nM; IC50 [16]: 20 nM
CCc1c(C)[nH]c(=O)c(NC(C)=O)c1Cc1cc(C)cc(C)c1	100 nM	> 10000 nM	>100	IC50 [4]: 440 nM; IC50 [5]: 200 nM; IC50 [6]: > 10000 nM; CC50 [8]: > 10000 nM; IC50 [9]: > 10000 nM; CC50 (MT4 [11]): > 10000 nM; CC50 (MT4 [12]): > 10000 nM; CC50 [13]: > 10000 nM; CC50 [14]: > 10000 nM; CC50 [15]: > 10000 nM
CCc1c(C)nc(O)c(NCc2cc(C)c(C)cc2OC)c1Cc1cc(C)cc(C)c1	1000 nM	> 1000 nM	–	–
CCc1c(C)nc(OC)c2c1C(c1cc(C)cc(C)c1)OC(O)(C(C)(C)C)N2 (configuration not stated)	4200 nM	> 10000 nM	>2	–
Cc1cn([C@H]2C[C@H](N=[N+]=[N-])[C@@H](CO)O2)c(=O)[nH]c1=O [ZIDOVUDINE]	3 nM	–	>33333	–
CCOC(=O)Nc1c(O)ncc(C)c1Sc1cc(C)cc(C)c1	7500 nM	–	>13	–
CCc1c(C)nc(OC)c(NC(=O)C(C)(C)C)c1C(C)(O)c1cc(C)cc(C)c1 (configuration not stated)	> 10000 nM	> 10000 nM	–	–
